PostGolgi ctrl = growth inhibition of yeast control strain, primary screen, counter-screen for post-Golgi transport modulator project. efflux-deficient yeast background strain, growth absorbance A615, 16 h. inhibition, % at 10 µM. 98,000 tested, 5% active
FAK inh = FAK kinase inhibitors, primary screen, biochemical | biochemical FAK kinase activity assay | inhibition, %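 (tested at 7 µM)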 | 97,000 tested, 0.84% active; in the data active means inhibition above about 19%
Pyk2 oligo antag = antagonists of Pyk2 self-association, primary screen, Q293 cells, FERM NanoBiT luminescence, HTS; Protein-tyrosine kinase 2-beta (Homo sapiens), Q14289; active compounds read low; z-score (the deposit names both 25 µM and 10 µM); 99,000 tested, 0.83% active; AID 1347419, 2020;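 active means Z-score of -3 or lower, scaled per plate to the spread of control and sample wells; inactive means z-score above -3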;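 further: negative z-score means lost luminescence so less FERM oligomerization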
Candida biofilm = clotrimazole potentiators killing Candida biofilms, primary screen, with clotrimazole, Alamar Blue | C. albicans biofilm + clotrimazole | inhibition, % at 6 µM | 85,000 tested, 0.14% active | AID 834, 2007;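 active means inhibition above 20%; inactive means inhibition below 20%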;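 further: preformed 24 hr biofilms exposed to compound for 48 hr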
PostGolgi yeast = phenotypic screen on post-Golgi transport, primary screen | post-Golgi transport phenotypic cell assay | inhibition, % at 10 µM | 98,000 tested, 0.9% active | AID 739, 2007;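 further: yeast cells grown in 1536-well plates; yeast grown about 18 h at 30C before absorbance read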
tolC growth inh = growth inhibitors of E. coli tolC mutant, primary screen, strain BW25113 ΔtolC::kan, 384-well | AID 573, 2007 | growth inhibition, % at 10 µM (by protocol) | OD615 | 65,000 tested, 2.2% active;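 active means growth inhibition at or above a cutoff equal to the mean over every tested compound plus 3 SD, cut at about 60% in these data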;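 further: growth measured after 20 h incubation at 37 °C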
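Doses: one dose of 10 µM final / Material: E. coli BW25113 ΔtolC::kan, tolC deletion mutant strain / Buffer or medium: LB with kanamycin 50 µg/mL / Evaluation: percent growth inhibition / Detection: optical density read at 615 nm / Incubation: 37 °C, 20 h exposure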
A number is an active result; . = inactive; / = no result shown. A selection: hits, their analogues and other compounds. The true share with any hit is near 6.9%. Unless noted, no stated cut-off is given here; in the data, active means inhibition above about 30%; inactive means the rest.

SMILES	PostGolgi ctrl	FAK inh	Pyk2 oligo antag	Candida biofilm	PostGolgi yeast	tolC growth inh
COC(=O)c1sccc1NC(=O)c1ccc(Cl)s1	.	.	.	.	.	72
CCOC(=O)c1c(C)[nH]c(C)c1C(=O)Cn1nnc(-c2ccccc2C)n1	.	.	.	.	.	63
N/C(=N\OC(=O)CC1CCCCC1)c1cccnc1	.	.	.	/	.	/
Cc1ccc(S(=O)(=O)Nc2nc3ccccc3nc2N2CCN(c3ccccc3F)CC2)cc1	.	.	.	.	.	/
O=C(Nc1ccc2nsnc2c1)c1cccs1	40	.	.	.	.	.
O=C(Nc1ccc(N2CCCC2)cc1)c1ccccc1F	/	63	.	.	/	/
CCOC(=O)CN1CC23C=CC(O2)C(C(=O)NCc2cccs2)C3C1=O (centres undefined)	.	.	.	.	.	.
O=C(CN1CCCCCC1)Nc1cccc2c1OCO2	.	.	.	.	.	.
CCCN1C(=O)/C(=C2\SC(N3CCCCC3)=NC2=O)c2ccccc21	39	.	.	.	.	.
O=C1CC(Nc2ccc3ccccc3c2)C(=O)N1Cc1ccccc1 (centres undefined)	38	.	.	.	.	/
CC1CCCC(NC(=O)CC2Nc3ccccc3NC2=O)C1C (centres undefined)	.	.	.	.	.	.
Cc1cc(NC(=O)CCC(=O)N(CCC(C)C)CC(=O)NCC2CCCO2)no1 (centres undefined)	38	.	.	.	.	.
CN(CC(=O)Nc1ccc(C#N)cc1)Cc1ccc(Cl)c(Cl)c1	34	.	.	.	.	/
O=C(NC1CCCCC1)C(c1ccco1)N(Cc1cccnc1)C(=O)C1COc2ccccc2O1 (centres undefined)	30	.	.	.	.	.
O=C(COc1c(Br)cc(Br)c2cccnc12)N1CCc2ccccc2C1	67	.	.	.	.	/
Cc1cccc(N2CCCn3c2nc2c3c(=O)n(CC(=O)OCc3ccccc3)c(=O)n2C)c1	/	/	/	.	/	.
O=C(Nc1cccc(-c2nc3ccccc3o2)c1)c1ccc(N2C(=O)C3C4C=CC(C4)C3C2=O)cc1 (centres undefined)	.	.	.	.	.	/
CCN(CC(=O)Nc1ccc2c(c1)OCCO2)C(=O)C1CCCCC1	.	.	.	.	.	.
CC1=C(OC(=O)c2ccccc2)C(C)(C)C(c2ccc(Br)cc2)OC1=O (centres undefined)	.	.	.	.	.	/
CCOC(=O)C1=C(O)C(Nc2nc3ccccc3s2)(C(F)(F)F)N=C1C (centres undefined)	.	.	.	.	.	/
CC(C)OC(=O)C1=C2SCC(=O)N2C(N)=C(C#N)C1	.	.	.	.	.	/
Cc1nn(-c2ccccc2)c2nc(-c3ccncc3)cc(C(=O)NCc3ccco3)c12	.	.	.	.	.	.
CCOC(=O)C1C(c2cc(OC)c(OC)c(OC)c2)NC(=S)NC1(O)C(F)(F)F (centres undefined)	.	.	.	/	.	/
O=C(Nc1nnc(-c2ccccc2Cl)o1)c1cccnc1	.	.	.	.	.	70
CCC(=O)NC(=S)Nc1cccc(Cl)c1N1CCCCC1	45	.	.	/	.	/
SMILES	PostGolgi ctrl	FAK inh	Pyk2 oligo antag	Candida biofilm	PostGolgi yeast	tolC growth inh
COC(=O)c1ccc(-n2nnnc2SCC(=O)Nc2ccccc2C(=O)OC)cc1	36.6	.	.	/	.	/
CSc1cccc(NC(=O)CN(C)S(=O)(=O)c2ccccc2)c1	.	.	.	.	.	.
O=C1C(NS(=O)(=O)c2cccs2)=C(N2CCN(c3ccccc3)CC2)C(=O)c2ccccc21	57	.	.	.	.	/
C=CCSc1nnc(-c2nnc(SCC=C)n2-c2ccccc2)n1-c1ccccc1	33	.	.	.	.	/
O=C(Nc1ccc2c(c1)OCCO2)NC1(C(F)(F)F)Oc2ccccc2O1	34	.	/	.	.	.
Cc1ccc(-c2[nH]c3ccccc3c2C(C[N+](=O)[O-])c2ccco2)cc1 (centres undefined)	30	.	.	.	.	/
CCOc1ccccc1NC1c2ccccc2C(=O)N1c1ccc(C)cn1 (centres undefined)	33	.	/	.	.	.
Cc1nc2c(C(=O)NCc3ccco3)cnn2c(C)c1Cc1ccc(F)cc1Cl	.	.	.	.	.	.
Cc1cccc(-c2noc(CN(C(=O)c3ccc(Br)o3)C(C)C)n2)c1	33	.	.	.	.	63
Cc1ccccc1Cn1cc(NC(=O)c2noc3c2CC(C(C)(C)C)CC3)cn1 (centres undefined)	.	.	.	.	.	.
Clc1ccc(OCc2nc(-c3ccccn3)n[nH]2)cc1	.	.	.	.	.	85
Clc1ccc(C(c2nnnn2C2CCCC2)N2CCN(Cc3ccncc3)CC2)cc1 (centres undefined)	.	.	.	/	.	.
Cc1cc(OCC(=O)N2CCc3ccccc3C2)c2c(-c3ccccc3)cc(=O)oc2c1	51	.	.	.	.	/
Clc1ccc(CSc2nnc(-c3ccncc3)o2)cc1	.	.	.	.	.	.
C=C(C)COc1ccc(-c2n[nH]c(C)c2-c2ccc(Br)cc2)c(O)c1	.	.	.	.	.	/
c1ccc(-c2nc(NCc3ccco3)c3ccccc3n2)nc1	.	.	.	.	.	83
COC(=O)C1CN(S(=O)(=O)c2ccc(C)cc2)CCN1S(=O)(=O)c1ccc(C)cc1 (centres undefined)	.	.	-3.7	.	.	.
Cc1cccc(NC(=O)CSc2nnc(-c3cc(C)n(-c4ccccc4)c3C)o2)c1C	.	/	.	.	.	63
CN1CCN(CC(=O)Nc2ccc(Oc3ccccc3)cc2)CC1	.	.	.	.	.	.
C=CCCCOc1ccc(C(=O)O)cc1	.	.	.	.	.	.
O=C(c1ccc(COc2ccccc2Br)cc1)N1CCCCC1	.	.	.	/	.	/
COc1nc(-c2ccccc2)ccc1-c1noc(COc2ccccc2)n1	.	.	.	.	.	.
CC1CCCCN1Cc1ccc(N)cc1 (centres undefined)	/	.	.	.	/	/
O=C(Nc1ccc(N2CCCCC2)cc1)c1ccccc1	.	.	.	/	.	.
Cc1ccc(C)c(Cc2c(C)nc3c(C(=O)NCc4ccc5c(c4)OCO5)cnn3c2C)c1	57	.	/	.	.	/
SMILES	PostGolgi ctrl	FAK inh	Pyk2 oligo antag	Candida biofilm	PostGolgi yeast	tolC growth inh
Brc1cccc(C2CC(c3ccccc3)n3nnnc3N2)c1 (centres undefined)	.	.	.	.	.	63
Cc1noc(NS(=O)(=O)c2ccc(NC(=O)CSc3ncccn3)cc2)c1C	.	.	/	/	.	.
COc1ccc(N2C(=O)C(CC(=O)Nc3ccccc3)N(Cc3ccc4c(c3)OCO4)C2=O)cc1 (centres undefined)	.	.	.	/	.	.
COC(=O)C1=CN(c2cccc(C)c2)C=C(C(=O)OC)C1c1cc(OC)c(O)c([N+](=O)[O-])c1	67	.	.	/	.	/
COc1cccc(NC(=O)CN(C)C(=O)c2ccc3ccccc3c2)c1	.	.	.	/	.	/
CCOc1ccc(C(=O)N2CCN(c3cccc(C)c3C)CC2)cc1	.	.	.	.	.	82
Cc1ccc(C(=O)N2CCN(C)CC2)cc1S(=O)(=O)N1CCCCC1	.	/	.	.	.	.
